Legend:
[1] = Cmax in Sprague-Dawley rat in Sprague-Dawley rat at 2 mg/kg, iv and 3 mg/kg, po; format: ADME, organism-based; conditions: in vivo
Outline: (§1)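 Male Sprague–Dawley rats received 2.0 mg/kg IV in 100% PEG400 and 3.0 mg/kg PO in 0.5% methyl cellulose. Clearance, Vss, terminal half-life, Cmax, AUClast and oral bioavailability were derived from plasma levels.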

[2] = target: T1, Sphingosine 1-phosphate receptor 1 (Homo sapiens, UniProt P21453); experiment: Agonist activity against human S1P1 assessed as accumulation of cAMP by HTRF assay; format: functional
T1 sequence (P21453 whole entry): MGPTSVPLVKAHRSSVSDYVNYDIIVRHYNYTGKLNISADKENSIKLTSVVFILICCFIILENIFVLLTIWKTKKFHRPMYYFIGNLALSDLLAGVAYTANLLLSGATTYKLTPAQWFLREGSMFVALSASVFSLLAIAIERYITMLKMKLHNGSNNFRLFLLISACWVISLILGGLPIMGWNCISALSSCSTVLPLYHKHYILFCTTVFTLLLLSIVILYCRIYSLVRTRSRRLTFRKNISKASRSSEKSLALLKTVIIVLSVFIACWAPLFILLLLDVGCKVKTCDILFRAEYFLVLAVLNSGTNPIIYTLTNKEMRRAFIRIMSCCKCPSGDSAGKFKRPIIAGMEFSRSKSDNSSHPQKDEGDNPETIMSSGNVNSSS
Outline: (§2)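 Agonist EC50 was read from a cAMP HTRF assay run on human, rat and mouse S1P1. Response was scaled against S1P, and values are the mean of three or more replicates.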

[3] = Oral bioavailability in Sprague-Dawley rat at 3 mg/kg; format: ADME, organism-based; conditions: in vivo; outline: as §1
[4] = target: Cytochrome P450 3A4 (Homo sapiens, UniProt P08684); experiment: Inhibition of CYP3A4; format: ADME
Cytochrome P450 3A4, sequence (P08684 whole entry): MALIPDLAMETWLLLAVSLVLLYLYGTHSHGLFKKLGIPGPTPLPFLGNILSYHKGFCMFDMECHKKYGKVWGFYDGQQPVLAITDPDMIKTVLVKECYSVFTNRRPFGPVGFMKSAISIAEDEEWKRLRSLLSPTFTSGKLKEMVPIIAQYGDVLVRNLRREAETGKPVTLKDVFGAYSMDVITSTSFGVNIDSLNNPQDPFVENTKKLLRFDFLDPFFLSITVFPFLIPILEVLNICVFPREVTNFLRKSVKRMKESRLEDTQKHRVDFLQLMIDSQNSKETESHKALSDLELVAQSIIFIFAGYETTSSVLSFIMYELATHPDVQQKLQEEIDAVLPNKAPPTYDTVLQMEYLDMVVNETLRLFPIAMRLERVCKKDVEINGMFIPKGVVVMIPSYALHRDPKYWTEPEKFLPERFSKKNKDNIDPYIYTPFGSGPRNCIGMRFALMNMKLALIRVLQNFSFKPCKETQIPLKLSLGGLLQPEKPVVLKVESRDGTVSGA

[5] = Half life in rat liver microsome; format: ADME; conditions: liver microsomes
[6] = Volume of distribution at steady state in Sprague-Dawley rat at 2 mg/kg, iv and 3 mg/kg, po; format: ADME, organism-based; conditions: in vivo, read-out: Vdss; outline: as §1
[7] = Half life in human liver microsome; format: ADME; conditions: liver microsomes
[8] = tested on: Salmonella typhimurium; experiment: Mutagenic activity against Salmonella typhimurium assessed as base pair mutation by ames test; format: toxicity, organism-based; conditions: salmonella enterica subsp. enterica serovar typhimurium
Outline: (§3)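 Ames bacterial reverse mutation test on five strains, scored for frame-shift and base-pair substitution mutations.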

[9] = target: T2, Voltage-gated inwardly rectifying potassium channel KCNH2 (Homo sapiens, UniProt Q12809); experiment: Inhibition of human ERG by patch clamp assay
T2 sequence (Q12809 whole entry): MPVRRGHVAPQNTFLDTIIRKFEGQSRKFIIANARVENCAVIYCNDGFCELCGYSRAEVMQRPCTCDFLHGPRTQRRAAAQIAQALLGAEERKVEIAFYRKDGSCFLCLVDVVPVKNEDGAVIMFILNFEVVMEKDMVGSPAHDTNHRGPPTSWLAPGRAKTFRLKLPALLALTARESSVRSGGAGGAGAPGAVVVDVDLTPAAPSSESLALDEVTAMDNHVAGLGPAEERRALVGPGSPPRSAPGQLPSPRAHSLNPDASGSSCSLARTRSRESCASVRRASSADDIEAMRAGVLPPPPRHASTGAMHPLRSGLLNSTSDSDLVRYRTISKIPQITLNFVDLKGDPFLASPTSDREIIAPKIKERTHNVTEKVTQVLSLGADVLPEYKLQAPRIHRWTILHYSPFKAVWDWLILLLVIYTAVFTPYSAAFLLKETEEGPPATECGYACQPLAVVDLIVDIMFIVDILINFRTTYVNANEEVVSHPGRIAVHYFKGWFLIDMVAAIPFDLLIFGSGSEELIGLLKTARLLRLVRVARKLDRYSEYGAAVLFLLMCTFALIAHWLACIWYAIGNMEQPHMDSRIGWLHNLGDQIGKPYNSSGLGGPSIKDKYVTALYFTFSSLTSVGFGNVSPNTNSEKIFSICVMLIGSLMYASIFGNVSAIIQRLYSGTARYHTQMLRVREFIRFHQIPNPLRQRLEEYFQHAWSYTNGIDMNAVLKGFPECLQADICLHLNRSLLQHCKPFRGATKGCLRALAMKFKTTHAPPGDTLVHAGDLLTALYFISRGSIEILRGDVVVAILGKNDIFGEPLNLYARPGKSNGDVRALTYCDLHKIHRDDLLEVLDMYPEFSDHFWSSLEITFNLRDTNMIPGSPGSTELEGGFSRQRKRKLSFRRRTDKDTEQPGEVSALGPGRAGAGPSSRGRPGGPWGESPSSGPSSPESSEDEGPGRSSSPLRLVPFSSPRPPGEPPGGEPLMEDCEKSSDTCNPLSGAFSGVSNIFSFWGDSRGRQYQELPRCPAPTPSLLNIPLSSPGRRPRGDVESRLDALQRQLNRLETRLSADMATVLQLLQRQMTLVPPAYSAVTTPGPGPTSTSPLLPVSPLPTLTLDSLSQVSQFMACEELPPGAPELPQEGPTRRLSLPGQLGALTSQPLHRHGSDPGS

[10] = target: Sphingosine 1-phosphate receptor 1 (Rattus norvegicus, UniProt P48303); experiment: Agonist activity against rat S1P1 assessed as accumulation of cAMP by HTRF assay; format: functional; outline: as §2
Sphingosine 1-phosphate receptor 1 (Rattus norvegicus, UniProt P48303), sequence (P48303 whole entry): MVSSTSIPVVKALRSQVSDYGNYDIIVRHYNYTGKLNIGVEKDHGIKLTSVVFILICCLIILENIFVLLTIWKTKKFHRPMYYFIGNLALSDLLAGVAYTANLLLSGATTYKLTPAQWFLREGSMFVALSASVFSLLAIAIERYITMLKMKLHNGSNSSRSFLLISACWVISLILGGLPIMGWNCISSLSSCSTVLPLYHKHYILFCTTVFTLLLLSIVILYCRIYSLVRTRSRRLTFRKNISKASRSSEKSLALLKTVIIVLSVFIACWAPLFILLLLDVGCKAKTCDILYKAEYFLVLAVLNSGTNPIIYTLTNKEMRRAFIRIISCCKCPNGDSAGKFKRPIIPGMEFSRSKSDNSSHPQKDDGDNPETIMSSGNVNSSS

[11] = target: Cytochrome P450 2C19 (Homo sapiens, UniProt P33261); experiment: Inhibition of CYP2C19; format: ADME
Cytochrome P450 2C19, sequence (P33261 whole entry): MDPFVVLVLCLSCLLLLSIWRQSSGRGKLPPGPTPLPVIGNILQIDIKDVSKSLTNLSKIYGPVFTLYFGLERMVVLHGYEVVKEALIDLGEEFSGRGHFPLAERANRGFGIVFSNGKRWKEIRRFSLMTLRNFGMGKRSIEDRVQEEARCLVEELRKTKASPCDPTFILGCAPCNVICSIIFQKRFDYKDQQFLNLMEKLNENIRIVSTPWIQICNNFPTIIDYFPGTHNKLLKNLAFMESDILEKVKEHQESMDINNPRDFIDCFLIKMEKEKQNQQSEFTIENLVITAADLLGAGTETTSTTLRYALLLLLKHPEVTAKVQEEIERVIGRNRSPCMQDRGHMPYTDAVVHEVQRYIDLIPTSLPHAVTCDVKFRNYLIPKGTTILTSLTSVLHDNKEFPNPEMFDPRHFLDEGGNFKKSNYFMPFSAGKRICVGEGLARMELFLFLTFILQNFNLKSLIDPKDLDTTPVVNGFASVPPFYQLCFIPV

[12] = target: Cytochrome P450 2D6 (Homo sapiens, UniProt P10635); experiment: Inhibition of CYP2D6; format: ADME
Cytochrome P450 2D6, sequence (P10635 whole entry): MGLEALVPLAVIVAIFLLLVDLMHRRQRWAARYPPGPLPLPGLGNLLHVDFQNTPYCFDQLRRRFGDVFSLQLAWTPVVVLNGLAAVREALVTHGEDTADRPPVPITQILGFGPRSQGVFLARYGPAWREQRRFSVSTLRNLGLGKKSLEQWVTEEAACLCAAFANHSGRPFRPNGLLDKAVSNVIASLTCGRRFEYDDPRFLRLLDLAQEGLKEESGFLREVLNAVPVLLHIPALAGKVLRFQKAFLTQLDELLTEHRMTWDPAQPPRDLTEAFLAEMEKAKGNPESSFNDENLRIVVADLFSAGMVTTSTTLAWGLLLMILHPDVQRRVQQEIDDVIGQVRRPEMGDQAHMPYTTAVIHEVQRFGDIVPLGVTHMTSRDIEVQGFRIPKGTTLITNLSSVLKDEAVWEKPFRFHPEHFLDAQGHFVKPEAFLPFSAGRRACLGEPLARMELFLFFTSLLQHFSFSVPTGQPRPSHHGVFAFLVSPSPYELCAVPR

[13] = tested on: Rattus norvegicus; experiment: Toxicity in telemeterized Charles-River Sprague-Dawley rat assessed as reduction in heart rate at 30 mg/kg, po measured over 20 hrs; format: organism-based; design: dose 30 mg/kg, route oral; conditions: in vivo
Outline: (§4)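 Telemeterized Charles River Sprague–Dawley rats received 3 or 30 mg/kg orally as a suspension in 0.5% methyl cellulose, with vehicle-treated and positive-control groups. Heart rate was recorded hourly over 20 h.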

[14] = tested on: Rattus norvegicus; experiment: Toxicity in telemeterized Charles-River Sprague-Dawley rat assessed as reduction in heart rate at 3 mg/kg, po measured over 20 hrs; format: organism-based; design: dose 3 mg/kg, route oral; conditions: in vivo; outline: as §4
[15] = target: Sphingosine 1-phosphate receptor 1 (Mus musculus, UniProt O08530); experiment: Agonist activity against mouse S1P1 assessed as accumulation of cAMP by HTRF assay; format: functional; outline: as §2
Sphingosine 1-phosphate receptor 1 (Mus musculus, UniProt O08530), sequence (O08530 whole entry): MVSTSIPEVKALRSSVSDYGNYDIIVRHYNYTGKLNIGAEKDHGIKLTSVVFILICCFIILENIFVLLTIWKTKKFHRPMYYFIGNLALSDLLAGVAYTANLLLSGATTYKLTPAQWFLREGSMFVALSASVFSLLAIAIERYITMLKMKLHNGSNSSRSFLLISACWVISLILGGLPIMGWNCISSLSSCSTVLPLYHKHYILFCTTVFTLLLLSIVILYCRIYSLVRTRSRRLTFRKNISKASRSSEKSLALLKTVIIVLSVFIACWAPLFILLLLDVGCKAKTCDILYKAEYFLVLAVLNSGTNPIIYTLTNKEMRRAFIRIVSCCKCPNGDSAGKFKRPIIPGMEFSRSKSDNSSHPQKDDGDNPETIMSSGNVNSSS

[16] = target: T3, Cytochrome P450 1A2 (Homo sapiens, UniProt P05177); experiment: Inhibition of CYP1A2; format: ADME
T3 sequence (P05177 whole entry): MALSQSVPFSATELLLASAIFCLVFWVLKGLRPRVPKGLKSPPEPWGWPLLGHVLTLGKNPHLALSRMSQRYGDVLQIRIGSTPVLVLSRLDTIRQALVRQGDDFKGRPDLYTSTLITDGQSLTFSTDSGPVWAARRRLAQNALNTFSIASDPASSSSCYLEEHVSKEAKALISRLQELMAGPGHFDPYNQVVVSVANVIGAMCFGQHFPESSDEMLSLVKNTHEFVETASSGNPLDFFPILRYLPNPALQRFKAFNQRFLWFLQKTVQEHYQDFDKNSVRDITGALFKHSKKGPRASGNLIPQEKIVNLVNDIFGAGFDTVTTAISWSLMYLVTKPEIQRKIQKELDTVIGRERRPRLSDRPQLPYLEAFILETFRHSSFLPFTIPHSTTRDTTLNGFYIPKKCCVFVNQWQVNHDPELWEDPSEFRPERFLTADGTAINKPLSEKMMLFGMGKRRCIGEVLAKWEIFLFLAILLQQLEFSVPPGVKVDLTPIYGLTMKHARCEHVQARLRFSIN

[17] = Clearance in Sprague-Dawley rat at 2 mg/kg, iv and 3 mg/kg, po; format: ADME, organism-based; conditions: in vivo; outline: as §1
[18] = target: T4, Sphingosine 1-phosphate receptor 4 (Homo sapiens, UniProt O95977); experiment: Agonist activity against human S1P4 by beta arrestin recruitment assay; format: functional
T4 sequence (O95977 whole entry): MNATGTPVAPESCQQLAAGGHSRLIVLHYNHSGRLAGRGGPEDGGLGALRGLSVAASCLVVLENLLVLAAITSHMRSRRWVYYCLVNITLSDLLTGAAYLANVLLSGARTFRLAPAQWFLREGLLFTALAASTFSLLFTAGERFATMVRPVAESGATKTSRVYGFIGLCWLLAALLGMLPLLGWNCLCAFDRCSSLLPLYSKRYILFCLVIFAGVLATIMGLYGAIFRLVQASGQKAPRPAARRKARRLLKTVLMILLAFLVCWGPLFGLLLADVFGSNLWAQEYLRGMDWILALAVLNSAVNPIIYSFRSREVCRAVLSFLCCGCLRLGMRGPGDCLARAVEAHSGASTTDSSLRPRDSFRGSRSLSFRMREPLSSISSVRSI
Outline: (§5)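 Agonist EC50 at human S1P1 through S1P5 was measured by β-arrestin recruitment. Values are the mean of three or more replicates.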

[19] = target: Sphingosine 1-phosphate receptor 2 (Homo sapiens, UniProt O95136); experiment: Agonist activity against human S1P2 by beta arrestin recruitment assay; format: functional; outline: as §5
Sphingosine 1-phosphate receptor 2, sequence (O95136 whole entry): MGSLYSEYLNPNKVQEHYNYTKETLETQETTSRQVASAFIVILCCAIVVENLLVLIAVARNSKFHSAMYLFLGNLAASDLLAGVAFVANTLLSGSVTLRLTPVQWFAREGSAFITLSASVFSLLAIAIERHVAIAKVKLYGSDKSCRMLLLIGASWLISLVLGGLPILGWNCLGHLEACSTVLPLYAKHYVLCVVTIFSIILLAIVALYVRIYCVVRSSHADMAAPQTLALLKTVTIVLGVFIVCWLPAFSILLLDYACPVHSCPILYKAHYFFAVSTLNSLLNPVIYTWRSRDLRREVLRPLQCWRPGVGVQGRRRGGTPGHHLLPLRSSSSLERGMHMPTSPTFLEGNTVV

[20] = tested on: Salmonella typhimurium; experiment: Mutagenic activity against Salmonella typhimurium assessed as frame shift mutation by ames test; format: toxicity, organism-based; conditions: salmonella enterica subsp. enterica serovar typhimurium; outline: as §3
[21] = target: Sphingosine 1-phosphate receptor 5 (Homo sapiens, UniProt Q9H228); experiment: Agonist activity against human S1P5 by beta arrestin recruitment assay; format: functional; outline: as §5
[22] = target: T2, Voltage-gated inwardly rectifying potassium channel KCNH2; experiment: Inhibition of human ERG by astemizole assay
[23] = target: Cytochrome P450 2C9 (Homo sapiens, UniProt P11712); experiment: Inhibition of CYP2C9; format: ADME
Cytochrome P450 2C9, sequence (P11712 whole entry): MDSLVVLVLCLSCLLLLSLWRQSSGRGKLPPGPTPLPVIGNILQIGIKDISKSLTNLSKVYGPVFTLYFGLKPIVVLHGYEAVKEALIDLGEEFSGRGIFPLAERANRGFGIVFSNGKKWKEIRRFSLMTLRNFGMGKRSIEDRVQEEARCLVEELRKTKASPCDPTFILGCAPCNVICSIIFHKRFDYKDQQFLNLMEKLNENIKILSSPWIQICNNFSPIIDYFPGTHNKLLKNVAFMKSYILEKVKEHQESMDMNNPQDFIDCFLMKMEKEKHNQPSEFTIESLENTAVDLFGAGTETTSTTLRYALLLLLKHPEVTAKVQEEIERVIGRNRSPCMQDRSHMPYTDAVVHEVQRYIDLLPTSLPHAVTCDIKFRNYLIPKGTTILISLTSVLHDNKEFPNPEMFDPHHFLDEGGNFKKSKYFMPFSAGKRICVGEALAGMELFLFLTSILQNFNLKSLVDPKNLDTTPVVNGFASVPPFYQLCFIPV

[24] = AUClast in Sprague-Dawley rat in Sprague-Dawley rat at 2 mg/kg, iv and 3 mg/kg, po; format: ADME, organism-based; conditions: plasma; outline: as §1
[25] = target: Sphingosine 1-phosphate receptor 3 (Homo sapiens, UniProt Q99500); experiment: Agonist activity against human S1P3 by beta arrestin recruitment assay; format: functional; outline: as §5
[26] = target: T1, Sphingosine 1-phosphate receptor 1; experiment: Agonist activity against human S1P1 by beta arrestin recruitment assay; format: functional; outline: as §5
[27] = Terminal half life in Sprague-Dawley rat at 2 mg/kg, iv and 3 mg/kg, po; format: ADME, organism-based; conditions: in vivo, read-out: beta t1/2 (converted); outline: as §1

N#Cc1cc(OC(F)(F)F)cc(-c2nc(-c3ccc4c(c3)cc3n4CCC3CC(=O)O)no2)c1 (single isomer, unassigned; enantiomer 2)
Cmax [1]: 13300 ng/mL | EC50 [2]: 0.08 nM | bioavailability [3]: 100% | IC50 [4]: > 30 µM | half-life [5]: > 1 h | Vd [6]: 0.234 L/kg | half-life [7]: > 1 h | Activity [8]: Non-toxic | IC50 [9]: > 400 µM | EC50 [10]: 0.0001 µM | IC50 [11]: > 30 µM | IC50 [12]: > 30 µM | Activity [13]: Non-toxic | Activity [14]: Non-toxic | EC50 [15]: 0.00052 µM | IC50 [16]: > 30 µM | clearance [17]: 0.422 mL/min/kg | EC50 [18]: > 100 µM | EC50 [19]: > 100 µM | Activity [20]: Non-toxic | EC50 [21]: 0.021 µM | IC50 [22]: > 30 µM | IC50 [23]: > 30 µM | AUC(0-t) [24]: 124 µg·h/mL | EC50 [25]: > 100 µM | EC50 [26]: 0.0048 µM | half-life [27]: 4.68 h

From ChEMBL document CHEMBL2046302, “Fused tricyclic indoles as S1P₁ agonists with robust efficacy in animal models of autoimmune disease” (Bioorg Med Chem Lett, 2012)
